Measurements as given in ChEMBL document CHEMBL1155469, “Peptide nucleic acids conjugated to short basic peptides show improved pharmacokinetics and antisense activity in adipose tissue” (J Med Chem, 2010).
Active and inactive are the calls of the source. The calls are words filed in the database; no cut-off is given here.

Assays:
BCL1 = assay: Inhibition of PTEN expression in mouse BCL1 cells after 62 hrs by Western blotting; format: functional, cell-based; settings: BCL1, 62 h
Summary of the method: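 BCL1 cells were grown in DMEM with 10% FBS at 37 °C, 5% CO2. Compound was delivered to 2×10^6 cells by electroporation (200 V, 1000 uF, 13 ohms), and cells were harvested 62 h later. Western blot of RIPA lysates used rabbit anti-PTEN and anti-CD40 (1:1000) with HRP secondary and ECL detection. PTEN was normalized to CD40. n=3, mean ± SD.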

Mus musculus [1] = assay: Toxicity in Balb/C mouse assessed as change in serum bilirubin levels at 25 mg/kg, ip administered thrice a week for 2 weeks measured 48 hrs after last dose; format: organism-based; design: dose 25 mg/kg, route intraperitoneal; settings: in vivo
Summary of the method: (§1)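 Male Balb/c mice, 6–8 wk, n=4/group, received compound i.p. in PBS (10 ul/g) 3x/wk for 2 wk. Body weight was monitored throughout. At 48 h after the last dose, mice were anesthetized with isoflurane and bled by cardiac puncture. Serum AST, ALT, BUN, bilirubin, glucose and triglycerides were compared with the saline group. ALT rise below 2x normal was counted as absent.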

Mus musculus [2] = assay: Inhibition of PTEN expression in Balb/C mouse liver at 25 mg/kg, ip administered thrice a week for 2 weeks measured 48 hrs after last dose by Western blot analysis; format: functional, organism-based; design: dose 25 mg/kg
Summary of the method: (§2)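 Male Balb/c mice, 6–8 wk, n=4/group, dosed i.p. in PBS 3x/wk for 2 wk and killed 48 h after the last dose. Tissue was homogenized in RIPA buffer with protease inhibitors, and protein was measured by Lowry assay. Lysates were run on 10% PAGE and blotted to PVDF. Blots were probed with rabbit anti-PTEN (1:1000) and HRP anti-rabbit (1:2500), with ECL detection.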

Mus musculus [3] = assay: Toxicity in Balb/C mouse assessed as change in serum ALT levels at 25 mg/kg, ip administered thrice a week for 2 weeks measured 48 hrs after last dose; format: organism-based; design: dose 25 mg/kg, route intraperitoneal; settings: in vivo; summary of the method: as §1
Mus musculus [4] = assay: Inhibition of PTEN expression in Balb/C mouse white adipose tissue assessed as reduction of full length transcript at 25 mg/kg, ip administered thrice a week for 2 weeks measured 48 hrs after last dose […]; format: functional, organism-based; design: dose 25 mg/kg
Mus musculus [5] = assay: Toxicity in Balb/C mouse assessed as change in body weight at 25 mg/kg, ip administered thrice a week for 2 weeks measured 48 hrs after last dose; format: organism-based; design: dose 25 mg/kg, route intraperitoneal; settings: in vivo; summary of the method: as §1
Mus musculus [6] = assay: Toxicity in Balb/C mouse assessed as change in serum AST levels at 25 mg/kg, ip administered thrice a week for 2 weeks measured 48 hrs after last dose; format: organism-based; design: dose 25 mg/kg, route intraperitoneal; settings: in vivo; summary of the method: as §1
Mus musculus [7] = assay: Inhibition of PTEN expression in Balb/C mouse kidney at 25 mg/kg, ip administered thrice a week for 2 weeks measured 48 hrs after last dose by Western blot analysis; format: functional, organism-based; design: dose 25 mg/kg; summary of the method: as §2
Mus musculus [8] = assay: Toxicity in Balb/C mouse assessed as change in serum glucose levels at 25 mg/kg, ip administered thrice a week for 2 weeks measured 48 hrs after last dose; format: organism-based; design: dose 25 mg/kg, route intraperitoneal; settings: in vivo; summary of the method: as §1
Mus musculus [9] = assay: Toxicity in Balb/C mouse assessed as change in serum triglyceride levels at 25 mg/kg, ip administered thrice a week for 2 weeks measured 48 hrs after last dose; format: organism-based; design: dose 25 mg/kg, route intraperitoneal; settings: in vivo; summary of the method: as §1
Mus musculus [10] = assay: Toxicity in Balb/C mouse assessed as change in blood urea nitrogen levels at 25 mg/kg, ip administered thrice a week for 2 weeks measured 48 hrs after last dose; format: organism-based; design: dose 25 mg/kg, route intraperitoneal; settings: in vivo; summary of the method: as §1
Mus musculus [11] = assay: Inhibition of PTEN expression in Balb/C mouse white adipose tissue assessed as upregulation of isoform lacking exon at 25 mg/kg, ip administered thrice a week for 2 weeks measured 48 hrs after last dose […]; format: functional, organism-based; design: dose 25 mg/kg
Mus musculus [12] = assay: Acute toxicity in Balb/C mouse assessed as change in serum chemistry at 2.5 to 12.5 mg/kg, ip administered BID for 5 days measured 48 hrs after last dose; format: organism-based; design: dose 2.5-12.5 mg/kg, route intraperitoneal; settings: in vivo
Summary of the method: (§3)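 Male Balb/c mice aged 6–8 weeks, n=4 per group, dosed i.p. with compound suspended in PBS and filter sterilized, 10 ul/g body weight. Body weight tracked throughout the live phase. Under isoflurane anaesthesia, terminal cardiac-puncture bleed; serum taken for transaminases and other chemistries. Sacrifice by cervical dislocation 48 h after last dose, with liver and spleen weighed at necropsy. Kidneys examined by histopathology.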

Mus musculus [13] = assay: Inhibition of PTEN expression in Balb/C mouse kidney assessed as increase in mRNA levels at 2.5 to 12.5 mg/kg, ip administered BID for 5 days measured 48 hrs after last dose […]; format: functional, organism-based
Summary of the method: (§4)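 Male Balb/c mice, n=4 per group, dosed i.p. in PBS and sacrificed 48 h after last dose. Liver, kidney and adipose tissue homogenised at once in 4 M guanidine isothiocyanate, 25 mM EDTA, 50 mM Tris-HCl pH 6. RNA purified on columns and run by fluorescence-based quantitative RT-PCR. Target transcript levels normalised to cyclophilin A and expressed relative to saline-treated controls.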

Mus musculus [14] = assay: Inhibition of PTEN expression in Balb/C mouse adipose tissue assessed as increase in mRNA levels at 2.5 to 12.5 mg/kg, ip administered BID for 5 days measured 48 hrs after last dose by […]; format: functional, organism-based; summary of the method: as §4
Mus musculus [15] = assay: Inhibition of PTEN expression in Balb/C mouse liver assessed as increase in mRNA levels at 2.5 to 12.5 mg/kg, ip administered BID for 5 days measured 48 hrs after last dose […]; format: functional, organism-based; summary of the method: as §4
Mus musculus [16] = assay: Acute toxicity in Balb/C mouse assessed as change in body weight at 2.5 to 12.5 mg/kg, ip administered BID for 5 days measured 48 hrs after last dose; format: organism-based; design: dose 2.5-12.5 mg/kg, route intraperitoneal; settings: in vivo; summary of the method: as §3
Mus musculus [17] = assay: Acute toxicity in Balb/C mouse assessed as change in organ weight at 2.5 to 12.5 mg/kg, ip administered BID for 5 days measured 48 hrs after last dose; format: organism-based; design: dose 2.5-12.5 mg/kg, route intraperitoneal; settings: in vivo; summary of the method: as §3

| SMILES | IC50 (BCL1) | Activity (Mus musculus [1]) | Activity (Mus musculus [2]) | Activity (Mus musculus [3]) | Activity (Mus musculus [4]) | Activity (Mus musculus [5]) | Activity (Mus musculus [6]) | inhibition (Mus musculus [7]) | Activity (Mus musculus [8]) | Activity (Mus musculus [9]) | Activity (Mus musculus [10]) | Activity (Mus musculus [11]) | Activity (Mus musculus [12]) | Activity (Mus musculus [13]) | Activity (Mus musculus [14]) | Activity (Mus musculus [15]) | Activity (Mus musculus [16]) | Activity (Mus musculus [17]) |
| --- | --- | --- | --- | --- | --- | --- | --- | --- | --- | --- | --- | --- | --- | --- | --- | --- | --- | --- |
| COCCO[C@@H]1[C@H](OP(=O)(S)OC[C@H]2O[C@@H](n3cc(C)c(=O)[nH]c3=O)C[C@@H]2OP(=O)(S)OC[C@H]2O[C@@H](n3cnc4c(=O)[nH]c(N)nc43)[C@H](OCCOC)[C@@H]2OP(=O)(S)OC[C@H]2O[C@@H](n3ccc(N)nc3=O)[C@H](OCCOC)[C@@H]2OP(=O)(S)OC[C@H]2O[C@@H](n3cc(C)c(=O)[nH]c3=O)C[C@@H]2OP(=O)(S)OC[C@H]2O[C@@H](n3cnc4c(N)ncnc43)[C@H](O)[C@@H]2OP(=O)(S)OC[C@H]2O[C@@H](n3cnc4c(=O)[nH]c(N)nc43)[C@H](O)[C@@H]2OP(=O)(S)OC[C@H]2O[C@@H](n3ccc(N)nc3=O)[C@H](O)[C@@H]2OP(=O)(S)OC[C@H]2O[C@@H](n3ccc(N)nc3=O)[C@H](O)[C@@H]2OP(=O)(S)OC[C@H]2O[C@@H](n3cc(C)c(=O)[nH]c3=O)C[C@@H]2OP(=O)(S)OC[C@H]2O[C@@H](n3ccc(N)nc3=O)[C@H](O)[C@@H]2OP(=O)(S)OC[C@H]2O[C@@H](n3cc(C)c(=O)[nH]c3=O)C[C@@H]2OP(=O)(S)OC[C@H]2O[C@@H](n3cnc4c(=O)[nH]c(N)nc43)[C@H](O)[C@@H]2OP(=O)(S)OC[C@H]2O[C@@H](n3cnc4c(=O)[nH]c(N)nc43)[C@H](O)[C@@H]2OP(=O)(S)OC[C@H]2O[C@@H](n3cnc4c(N)ncnc43)[C@H](O)[C@@H]2OP(=O)(S)OC[C@H]2O[C@@H](n3cc(C)c(=O)[nH]c3=O)C[C@@H]2OP(=O)(S)OC[C@H]2O[C@@H](n3cc(C)c(=O)[nH]c3=O)C[C@@H]2OP(=O)(S)OC[C@H]2O[C@@H](n3cc(C)c(=O)[nH]c3=O)C[C@@H]2OP(=O)(S)OC[C@H]2O[C@@H](n3cnc4c(=O)[nH]c(N)nc43)[C@H](OCCOC)[C@@H]2OP(=O)(S)OC[C@H]2O[C@@H](n3cnc4c(N)ncnc43)[C@H](OCCOC)[C@@H]2O)[C@@H](CO)O[C@H]1n1ccc(N)nc1=O (stereo partly drawn) | 3.2 µM | Non-toxic | Active | Non-toxic | Active | Non-toxic | Non-toxic | inactive | Non-toxic | Non-toxic | Non-toxic | Active |  |  |  |  |  |  |
| Cc1cn(CC(=O)N(CCNC(=O)CN(CCNC(=O)[C@H](CCCNC(=N)N)N(CCNC(=O)[C@H](CCCNC(=N)N)NC(=O)[C@H](CCCCNC(=N)N)NC(=O)[C@H](Cc2ccccc2)NC(=O)[C@H](CCCCNC(=N)N)NC(=O)[C@H](CCCCNC(=N)N)NC(=O)[C@H](CCCCNC(=N)N)NC(=O)[C@H](C)NC(=O)[C@H](CCCNC(=N)N)NC(=O)[C@H](CCCCNC(=N)N)NC(=O)[C@H](Cc2ccccc2)NC(=O)[C@H](C)NC(=O)[C@H](CCCNC(=N)N)NC(=O)[C@H](CCCCNC(=N)N)NC(=O)CN)C(=O)Cn2cc(C)c(=O)[nH]c2=O)C(=O)Cn2ccc(N)nc2=O)CC(=O)NCCN(CC(=O)NCCN(CC(=O)NCCN(CC(=O)NCCN(CC(=O)NCCN(CC(=O)NCCN(CC(=O)NCCN(CC(=O)NCCN(CC(=O)NCCN(CC(=O)NCCN(CC(=O)NCCN(CC(=O)NCCN(CC(=O)NCCN(CC(=O)N[C@@H](CCCCN)C(N)=O)C(=O)Cn2cnc3c(N)ncnc32)C(=O)Cn2ccc(N)nc2=O)C(=O)Cn2cnc3c(N)ncnc32)C(=O)Cn2cc(C)c(=O)[nH]c2=O)C(=O)Cn2ccc(N)nc2=O)C(=O)Cn2cc(C)c(=O)[nH]c2=O)C(=O)Cn2cnc3c(N)ncnc32)C(=O)Cn2ccc(N)nc2=O)C(=O)Cn2cnc3c(N)ncnc32)C(=O)Cn2ccc(N)nc2=O)C(=O)Cn2cnc3c(=O)[nH]c(N)nc32)C(=O)Cn2cnc3c(N)ncnc32)C(=O)Cn2ccc(N)nc2=O)c(=O)[nH]c1=O |  |  |  |  |  |  |  |  |  |  |  |  | Non-toxic | inactive | inactive | inactive | Non-toxic | Non-toxic |
